Activity calls are given as the source filed them.
What was measured:
Assay type in all cases: functional, cell-based
HL-60 = assay: Cytotoxicity against human HL60 cells at 10 uM after 48 hrs by fluorescent microplate assay
Method in brief: (§1)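 Cells were seeded in 96-well plates in RPMI 1640 with 10% fetal calf serum and 10 units/mL penicillin-streptomycin. They were then cultured 24 h at 37 °C in humidified 5% CO2 before treatment. Compounds were added dissolved in DMSO, and the read-out was cell viability.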

NCI-H929 = assay: Cytotoxicity against human NCI-H929 cells at 10 uM after 48 hrs by fluorescent microplate assay; method in brief: as §1
K562 = assay: Cytotoxicity against human K562 cells at 10 uM after 48 hrs by fluorescent microplate assay; method in brief: as §1
CCRF-CEM = assay: Cytotoxicity against human CEM cells at 10 uM after 48 hrs by fluorescent microplate assay; method in brief: as §1
U-266 = assay: Cytotoxicity against human U266 cells at 10 uM after 48 hrs by fluorescent microplate assay; method in brief: as §1
U-937 = assay: Cytotoxicity against human U937 cells at 10 uM after 48 hrs by fluorescent microplate assay; method in brief: as §1
KG-1 = assay: Cytotoxicity against human KG1 cells at 10 uM after 48 hrs by fluorescent microplate assay; method in brief: as §1
Jurkat = assay: Cytotoxicity against human Jurkat cells at 10 uM after 48 hrs by fluorescent microplate assay; method in brief: as §1

Measured: Activity

COc1cc([C@H]2Oc3c(OC)cc([C@H](O)[C@H](O)CO[C@@H]4O[C@H](CO)[C@@H](O)[C@H](O)[C@H]4O)cc3[C@@H]2CO)ccc1O
inactive: all assays above

O=C(/C=C/c1ccc(O)c(O)c1)O[C@H]1[C@H](O[C@@H]2OC[C@](O)(CO)[C@H]2O)[C@@H](O)[C@H](OCCc2ccc(O)c(O)c2)O[C@@H]1CO[C@@H]1OC[C@H](O[C@@H]2OC[C@](O)(CO)[C@H]2O)[C@H](O)[C@H]1O
inactive: all assays above

From ChEMBL document CHEMBL1152968, “Phenylethanoid and lignan glycosides from polar extracts of Lantana, a genus of verbenaceous plants widely used in traditional herbal therapies” (J Nat Prod, 2009)
